In ChEMBL document CHEMBL4513216, “Probing the Open Global Health Chemical Diversity Library for Multistage-Active Starting Points for Next-Generation Antimalarials” (ACS Infect Dis, 2020):

Assay: Toxicity liver stage against HepG2, at 10uM
Format: cell-based
Parameters: test concentration 10 uM, cell line HepG2-A16-CD81EGFP
Details: human, HepG2-A16-CD81EGFP cells; read-out: INHIBITION
Outline: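 Uninfected HepG2-A16-CD81EGFP cells, 3 × 10^3 per well, 1536-well, plated on prespotted compound at 10 μM final, parasite-free screening media added to match infected plates; puromycin 10 μM positive, DMSO 0.5% negative; run in parallel with 48 h PbLuc assay at 37 °C, 5% CO2; viability by CellTiter-Glo luminescence, normalized to controls.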

SMILES | cytotoxicity at 10 µM [%]
CCc1nnc(CN(C)CC2CCCCC2)o1 | 0.897
CC(=O)N(C)Cc1ccccc1NCc1c(C)noc1C | 5.76
CCNC(=O)c1ccc(CNCc2c(C)nn(C)c2N(C)C)cc1 | 1.71
CC(C)Cc1noc(CN(C)c2cc(C(C)C)nc3ccnn23)n1 | -7.55
Cc1noc(C)c1CN1CCC2(CC1)CC(Oc1cccnc1)C2 | 23.2
CNc1ncc(CN(C)C(=O)c2c[nH]nc2-c2cccc(F)c2)cn1 | -4.69
O=C(c1ccco1)N1CCO[C@@H]2CNC[C@@H]21 | -108
COc1ccc(OC)c([C@@H]2N[C@H](c3nccs3)Cc3ccsc32)c1 | 12.6
Cc1cc(C(=O)N(C)S(=O)(=O)C(C)C)ccc1F | -54.3
CN(C)C(=O)C1CN(Cc2ccc(C#N)cc2)c2ccccc2O1 (stereo not given) | 6.47
COc1ccc2c(c1)CN(Cc1nc3ccsc3c(=O)[nH]1)CC2 | -4.64
Cn1c2c(c(=O)n1C)CN(S(=O)(=O)c1cccs1)CCC2 | 8.98
COc1ccccc1C1CNCCN1C(C)=O (stereo not given) | 3.6
O=C1CSC(c2ccc(O)cc2)c2sccc2N1 (stereo not given) | 5.31
CN(C)c1ncccc1CNC(=O)NCc1ccc(Cl)s1 | 9.21
Cn1cnc2c1CCN(Cc1nc(-c3ccsc3)no1)C2 | -3.29
O=C(NC1CC1)N1CCn2c(Cn3cccn3)cnc2C1 | -72.8
Cc1ccc(C(=O)N(C)Cc2ccc3c(c2)OCCO3)c(=O)[nH]1 | -9.24
COc1ccc(CN2C[C@H]3CC[C@@H](C2)N(S(=O)(=O)C2CC2)C3)cc1 | -1.12
CCc1ccc(OCC(O)CN2CCN(S(C)(=O)=O)CC2)cc1 (stereo not given) | 7.07
O=C(c1cnc(-c2ccccc2)s1)N1CCOC2(CCCC2)C1 | -1.52
CN(Cc1ccncc1)Cc1cnn(-c2ccc(F)cc2)c1 | 10
Cc1nc(C2(NCc3ccc(C#N)cc3F)CCCCC2)no1 | -11.2
CC(C)(C)OC(=O)NCC1CCN(C(=O)c2ccccc2O)C1 (stereo not given) | -3.73
CC(NCC(=O)N(C)C1CC1)c1ccc(S(C)(=O)=O)c(F)c1 (stereo not given) | 6.27
CC(C)c1cc(NC(=O)CN2CCc3ccccc3C2)on1 | -4.89
Cc1cnn(CC(C)NCc2nc(-c3cccnc3)no2)c1 (stereo not given) | -8.86
CCS(=O)(=O)CCN1CCN(C(C)c2cccnc2)CC1 (stereo not given) | 8.65

SMILES | cytotoxicity at 10 µM [%]
CN(C(=O)Cc1coc(-c2cccs2)n1)C1(C#N)CCC1 | 6.52
Cn1c(CN2CCN(CC3CCCO3)CC2)nc2ccccc21 (stereo not given) | -25.1
CC(=O)N1CCCN(C(C(=O)O)c2ccccc2OC(F)(F)F)CC1 (stereo not given) | 15.5
Cc1ccc(C(=O)N2CC[C@H]3[C@H]2CCN3CC2CCOCC2)cn1 | -73.3
O=C1CC[C@H](C(=O)N(CCc2ccccc2)C2CCOC2)N1 (stereo not given in full) | 1.15
COCC1CN(C(=O)[C@H]2CCCO2)Cc2nnn(CC3CC3)c21 (stereo not given in full) | -1.59
CNC(=O)c1ccc(CNC(=O)NCCN(C)C2CCCC2)cc1 | -7.66
Cc1cnc(NCC(C)(C)N2CCN(C)CC2)nc1 | -4.52
Cc1cnn(CCNCC(O)COc2ccc(C#N)cc2)c1 (stereo not given) | -11.9
Cc1c(C(=O)N2CCC(O)(CN(C)C)C2)c2ccccc2n1C (stereo not given) | 3.49
O=C(NCc1ccco1)N1CCC(n2cc(-c3ccccn3)nn2)CC1 | 16.9
C[C@@H]1CN(C(=O)c2cccs2)C[C@]12CCN(CCN(C)C)C2=O | 4.4
CCOc1ccc(N(CCC#N)C(=O)c2ccc(OC)nc2)cc1 | 2.52
N#Cc1ccccc1OCCN1CCCC1Cn1cncn1 (stereo not given) | -10.7
Cn1ccc(C(=O)N2CCC(Cc3cccc4cccnc34)C2)n1 (stereo not given) | 2.16
C[C@H](C(=O)N1Cc2ccccc2CC2(CCCN2C)C1)c1ccccc1 (stereo not given in full) | 6.42
CC(SCc1cc(Br)cc2cccnc12)C(N)=O (stereo not given) | 11.7
CCOc1c(C(N)=O)cn(C)c1-c1nc2cc(NC(C)=O)ccc2n1C | -46.9
CCOCCNC(=O)[C@@H]1CCCN1c1nccc(Nc2ccccc2)n1 | 2.66
CN1CC2(COCCN(c3ncccn3)C2)OCC1=O (stereo not given) | -112
CC(=O)c1cn(CCC(=O)NCCCC(=O)O)c2ccccc12 | -1.63
COc1ccc(CN(C)C2CCN(C(=O)C(C)C)CC2)c2cccnc12 | 12.5
CCCc1cncnc1N1CCC(NCCc2ccc(O)cc2)CC1 | 2.47
CSCc1nc(CNC(=O)C2CCCN(C(=O)N(C)C)C2)cs1 (stereo not given) | -3.99
CN1CCC(NC(=O)Nc2ccc(F)c(-n3cccc3)c2)C1=O (stereo not given) | -135
COCC1COCCC12CCN(C(=O)CC1=CCCCC1)CC2 (stereo not given) | -1.86
O=C(CCCc1ccccn1)N1CCSC2(CCCCC2)C1 | -3.71
